Screens deposited in PubChem BioAssay by several laboratories.
TbMetRS inhib: T. brucei MetRS inhibitors, primary screen, biochemical, luminescence. methionyl-tRNA synthetase (Trypanosoma brucei brucei). purified T. brucei MetRS, ATP depletion, Kinase-Glo luminescence. inhibition, % at 11.9 µM. 0.4% of 360,000 active;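 active = inhibition above a per-plate cutoff of the control wells' mean inhibition plus 3 SD, cut at about 5.5% in these data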;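 also: 0% = DMSO wells median and 100% = median of wells with control inhibitor compound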
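Material: parasite MetRS enzyme / Replication: singlicate, one well per compound / Signal: luminescence of leftover ATP / Schedule: 2 h aminoacylation at 25 °C after 15 min preincubation / Medium: HEPES-MgCl2-KCl buffer plus DTT, spermine, BSA, pyrophosphatase / Doses: 11.9 µM single point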
GRIN3A LBD mod: binders of NR3A ligand-binding domain, primary screen, biophysical, differential scanning fluorimetry, uHTS; Glutamate receptor ionotropic, NMDA 3A (GRIN3A) ligand-binding domain; NR3A LBD differential scanning fluorimetry, Tm shift; 0% = protein alone, 100% = glycine-bound protein; Tm shift relative to glycine control, % at 25 µM; 2.5% of 340,000 active;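 active = melting temperature shift of at least 10% of the positive control shift, at one fixed dose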
CHOP inh: inhibitors of CHOP promoter induction, primary screen, cell-based, unfolded protein response, luciferase reporter. CHO-K1 CHOP-promoter luciferase, tunicamycin-induced, 15-18 h. inhibition, % at 10 µM. 3.8% of 220,000 active. AID 2732, 2010;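 active = compounds that reduced the stress-induced luciferase reporter signal by more than about 70% of percent inhibition, limit read from the data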;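 also: 0% = tunicamycin plus vehicle and 100% = wells without tunicamycin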
EBV gp42 block: Epstein-Barr virus gp42 inhibitors, primary screen, biochemical, uHTS, fluorescence polarization; Glycoprotein 42 (Epstein-Barr virus (strain AG876)), Q1HVG2; Fluorescence polarization binding assay, mP read-out; inhibition, % (tested at 21.74 µM); 0.42% of 220,000 active; in the data active = inhibition above about 50%
Target sequence (Q1HVG2 whole entry, looked up): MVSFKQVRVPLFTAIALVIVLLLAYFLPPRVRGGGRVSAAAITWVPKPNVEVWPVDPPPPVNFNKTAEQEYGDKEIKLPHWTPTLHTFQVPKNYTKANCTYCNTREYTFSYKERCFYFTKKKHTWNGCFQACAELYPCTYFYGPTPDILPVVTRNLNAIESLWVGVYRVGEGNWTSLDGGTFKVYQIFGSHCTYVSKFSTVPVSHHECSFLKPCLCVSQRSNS
MPTP block: mitochondrial permeability transition pore inhibitors, primary screen, biochemical, isolated mouse mitochondria, absorbance. Ca2+ swelling absorbance, 30 min. inhibition, % at 10 µM. 1.4% of 360,000 active;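 active = inhibition of 50% or more, scaled per plate between neutral and stimulator controls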;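 also: 0% = DMSO wells given calcium and 100% = 1 mM EGTA wells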
WT yeast gro inh: growth inhibition of WT strain, primary screen, mitochondrial fusion inhibitor project, WT and mutant strains, chemical genetic. AID 1362, 2008. inhibition, % at 10 µM. mitochondrial fusion phenotypic screen. 2.1% of 190,000 active; in the data active = inhibition above about 58%; tested in S. cerevisiae
CHOP inh conf: retest of CHOP induction inhibitors, confirmation, cell-based; shares compounds with CHOP inh; CHO-CHOP promoter luciferase reporter, tunicamycin-induced, luminescence; 45% of 2,100 active; inhibition, % at 10 µM; AID 504437, 2011;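 active = mean of three repeat readings of reporter signal inhibition above a set limit, cut at about 70% in these data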;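 also: 0% = tunicamycin plus vehicle and 100% = wells lacking tunicamycin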
Active calls of the source: *. An excerpt weighted towards active compounds, which were near 6.4% of everything screened.

Screening O=C(Cn1c(NCCCO)nc2ccccc21)c1ccc([N+](=O)[O-])cc1 returned TbMetRS inhib 0, GRIN3A LBD mod 2 and MPTP block 1.
For O=Cc1cccc(OC(=O)c2ccc(Cl)cc2Cl)c1 the results were CHOP inh 101*, EBV gp42 block 0, WT yeast gro inh 31 and CHOP inh conf 10.
`CCOCCCN1C(=O)CN(C2CCCCCC2)C(=O)C1c1ccc(OC)cc1` (stereo not given) gave TbMetRS inhib -1, GRIN3A LBD mod -3, CHOP inh -4, EBV gp42 block -12, MPTP block 1 and WT yeast gro inh -4.
`C=CCn1c(COc2ccccc2)nnc1SC(C)C(=O)N/N=C/c1cc(Cl)ccc1O` (stereo not given) gave TbMetRS inhib -1, GRIN3A LBD mod -4, CHOP inh 97*, EBV gp42 block -10, MPTP block 2, WT yeast gro inh -17 and CHOP inh conf 128*.
CCOC(=O)C1=C(C)NC(C)=C(C(=O)OCC)C1c1cc(N)ccc1OC(F)F was read as TbMetRS inhib 0, GRIN3A LBD mod 2, CHOP inh 50, EBV gp42 block -5, MPTP block 4 and WT yeast gro inh -8.
Screening Cc1ccc(C)c(NC(=S)NC(NC(=O)Cc2ccccc2)C(Cl)(Cl)Cl)c1 (stereo not given) returned TbMetRS inhib -1, GRIN3A LBD mod 20*, CHOP inh 103*, EBV gp42 block -8, MPTP block 1, WT yeast gro inh -5 and CHOP inh conf 25.
Screening COC(=O)[C@H](C(C)C)N(Cc1ccccc1)S(=O)(=O)CCNC1CCCC1 returned TbMetRS inhib -1, GRIN3A LBD mod 0 and MPTP block 0.
Screening Nc1ccc(Cc2ccc([N+](=O)[O-])cc2)cc1 returned TbMetRS inhib 0, GRIN3A LBD mod 1 and MPTP block 0.
For O=C(CSCCO)Nc1ccccc1 the results were TbMetRS inhib 0, GRIN3A LBD mod 0, CHOP inh -32, EBV gp42 block -14, MPTP block 0 and WT yeast gro inh -6.
`CC(C)NC(=O)c1ccccc1NC(=O)/C=C/c1cccc([N+](=O)[O-])c1` gave TbMetRS inhib 2, GRIN3A LBD mod -5, CHOP inh 107*, EBV gp42 block -6, MPTP block 1, WT yeast gro inh -11 and CHOP inh conf 111*.
For CCc1nc(N=Nc2c(O)[nH]c3ccccc23)c2c3c(sc2n1)CCC3 the results were TbMetRS inhib 0, GRIN3A LBD mod -1, CHOP inh 101*, EBV gp42 block -8, MPTP block 4, WT yeast gro inh -5 and CHOP inh conf 35.
`CC(C)N1CC2(CC(c3ccccc3F)=NO2)CN1C(=O)c1ccc(C(C)(C)C)cc1` (stereo not given) gave TbMetRS inhib -1 and MPTP block 2.
Screening O=[N+]([O-])c1cc2c(cc1/C=N/Nc1nc(N3CCCC3)nc(N3CCCC3)n1)OCO2 returned TbMetRS inhib -1, GRIN3A LBD mod -2, CHOP inh 51, EBV gp42 block -24, MPTP block 0 and WT yeast gro inh 16.
For CCOc1cc(CNc2ccc(O)cc2)cc(Br)c1OCc1ccccc1F the results were TbMetRS inhib 0, GRIN3A LBD mod 0, CHOP inh 110*, EBV gp42 block -11, MPTP block -4, WT yeast gro inh 13 and CHOP inh conf 63.
`C=CCN1C(=O)C(Cc2ccccc2)S/C1=N/N=C/c1cccs1` (stereo not given) gave TbMetRS inhib 0, GRIN3A LBD mod 3, CHOP inh -1, EBV gp42 block -11, MPTP block 1 and WT yeast gro inh 27.
Screening CCOc1ccc(-c2nnc(SCC(=O)Nc3ccc4c(c3)c3ccccc3n4CC)n2N)cc1 returned TbMetRS inhib -1, GRIN3A LBD mod -2, CHOP inh 98*, EBV gp42 block -2, MPTP block 0, WT yeast gro inh 4 and CHOP inh conf 39.
Screening Cc1cccc2cc(C#N)c(NCCCNS(=O)(=O)c3ccc(Cl)cc3)nc12 returned TbMetRS inhib 0, GRIN3A LBD mod 4, CHOP inh 104*, EBV gp42 block -13, MPTP block 50 and CHOP inh conf 54.
`CCCc1n[nH]c(=O)c2c1nnn2Cc1ccccc1F` gave TbMetRS inhib -1, GRIN3A LBD mod -2 and MPTP block 1.
`O=C1C(C2=NC(c3ccccn3)C3C(=O)N(c4ccc(OC(F)(F)F)cc4)C(=O)C23)=C(O)c2ccccc21` (stereo not given) gave TbMetRS inhib 0, GRIN3A LBD mod 3, CHOP inh 105*, EBV gp42 block -4, MPTP block 7 and CHOP inh conf 117*.
O=C(CCn1c(=O)sc2ccccc21)Nc1nccs1 was read as TbMetRS inhib -2, GRIN3A LBD mod -1, CHOP inh -3, EBV gp42 block -22, MPTP block 0 and WT yeast gro inh -3.
For C=CCOc1c(Br)cc(/C=N/n2c(CC)n[nH]c2=S)cc1Br the results were TbMetRS inhib 0, GRIN3A LBD mod -11, CHOP inh 107*, EBV gp42 block -5, MPTP block 16, WT yeast gro inh 10 and CHOP inh conf -7.
`CCCn1c(SCc2nc3sc(C)c(C)c3c(=O)[nH]2)nc2ccccc2c1=O` gave TbMetRS inhib -1, GRIN3A LBD mod 0, CHOP inh 106*, EBV gp42 block -72, MPTP block 7, WT yeast gro inh -3 and CHOP inh conf 24.
For COc1cc(CCC(=O)NCC2CCCO2)cc(OC)c1OC (stereo not given) the results were TbMetRS inhib 0, GRIN3A LBD mod -1 and MPTP block -1.
`Cc1cc(NC(=O)CCSc2nc(-c3ccco3)cc(C(F)(F)F)n2)no1` gave TbMetRS inhib -1, GRIN3A LBD mod 1, CHOP inh 0, EBV gp42 block -5, MPTP block -1 and WT yeast gro inh -12.
O=C(c1cccc(NS(=O)(=O)c2ccc(F)cc2)c1)N1CCN(c2ccccc2)CC1 was read as TbMetRS inhib 0, GRIN3A LBD mod 1 and MPTP block -1.
O=[N+]([O-])/C=C/c1cn(Cc2ccc(Cl)cc2)c2ccccc12 was read as TbMetRS inhib 1, GRIN3A LBD mod -5, CHOP inh 100*, EBV gp42 block 21, MPTP block -5, WT yeast gro inh 72 and CHOP inh conf -25.
